{"data": "Measured values from different studies", "target": "Sodium-dependent serotonin transporter (SLC6A4, Homo sapiens, UniProt P31645)", "note": "Compare with care: the assays were run in different laboratories."}
{"SMILES": "COc1cc(C(=O)N2CC[C@@H](O)[C@@H](N)C2)cc2nc(-c3cc4ccccc4n3CC3CC3)n(C)c12", "observed": "transporter uptake", "measurement": "IC50", "result": "50.1 µM"}
{"SMILES": "CNc1nc(C#Cc2ccc(Br)s2)nc2c1ncn2[C@H]1[C@H](O)[C@H](O)[C@]2(C(=O)OC)C[C@H]12", "observed": "ligand displacement", "method": "radioligand", "notes": "cell membranes", "measurement": "Ki", "result": "> 10 µM"}
{"SMILES": "C[C@@H](NC(=O)[C@@H](N)Cc1ccc(O)cc1)C(=O)NCC(=O)N[C@@H](Cc1ccccc1)C(=O)N(C)CCC[C@@]1(c2ccc(F)cc2)OCc2cc(C#N)ccc21", "observed": "ligand displacement", "method": "radioligand", "measurement": "Ki", "result": "0.28 µM"}
{"SMILES": "CCOC(=O)[C@@]12C[C@@H]1[C@@H](n1cnc3c(NC)nc(C#Cc4ccc(Cl)s4)nc31)[C@H](O)[C@@H]2O", "observed": "ligand displacement", "method": "radioligand", "notes": "cell membranes", "measurement": "Ki", "result": "> 10 µM"}
{"SMILES": "CC(=O)N1C[C@@H](CCN2CC=C(c3c[nH]c4cc(Cl)ccc34)CC2)c2ccccc21", "observed": "ligand displacement", "method": "radioligand", "notes": "cell membranes", "measurement": "IC50", "result": "0.0438 µM"}
{"SMILES": "CN[C@@H](C)C(=O)c1ccccc1", "observed": "calcium signal", "action": "agonist", "method": "fluorescence", "measurement": "EC50", "result": "15.3 µM"}
{"SMILES": "Clc1ccc2c(C3CCN(CCc4c[nH]c5ccccc45)CC3)c[nH]c2c1", "observed": "transporter uptake", "action": "inhibitor", "method": "radiometric", "measurement": "Ki", "result": "0.053 µM"}
{"SMILES": "OC(c1ccc(F)cc1)C(F)(F)CCN1CCC(O)(c2ccc(Cl)cc2)CC1 (racemic)", "observed": "ligand displacement", "method": "radioligand", "measurement": "Ki", "result": "1.99 µM"}
{"SMILES": "CC(N)CCc1ccccc1Cl (stereo not shown)", "observed": "transporter uptake", "action": "inhibitor", "method": "radiometric", "measurement": "Ki", "result": "24 µM"}
{"SMILES": "CNc1nc2cc(OCCCCN3CCN(c4cccc(Cl)c4Cl)CC3)ccc2s1", "observed": "ligand displacement", "method": "radioligand", "measurement": "Ki", "result": "0.45 µM"}
{"SMILES": "Clc1ccc2c(C3=CCN(CCc4c[nH]c5ccccc45)CC3)c[nH]c2c1", "observed": "ligand displacement", "method": "radioligand", "notes": "cell membranes", "measurement": "IC50", "result": "0.0255 µM"}
{"SMILES": "C[C@H](N)Cn1ncc2ccc3c(c21)CCCO3", "observed": "ligand displacement", "method": "radioligand", "measurement": "Ki", "result": "62.5 µM"}
{"SMILES": "CNC(C)(C)C(=O)c1ccccc1", "observed": "calcium signal", "action": "agonist", "method": "fluorescence", "measurement": "EC50", "result": "12.9 µM"}
